Assay results: PMC3423956 (European journal of medicinal chemistry, 2009)

Key:
[1] = system: HCV subgenomic RNA replicon; assay: Anti-HCV activity in Huh-7 cells with HCV subgenomic RNA replicon system; format: cell-based; conditions: Hepatitis C virus, Huh-7, read-out: Anti-HCV activity Huh-7 cells EC50, Huh-7 cells, HCV replicon
[2] = Stability in solution; format: physicochemical; conditions: for conversion to ACV: water
In short: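 Test compound was diluted from a freshly made stock into water and into methanol. Half was kept at room temperature and half in the autosampler at 4°C. Samples were injected every 15 min for 2 hr, then hourly, daily and weekly. Analysis was LC-MS/MS on a C18 column (ammonium formate pH 3 or water / methanol gradient, 30°C, ESI+, SRM). Guanine-analog formation was quantified against parent-nucleoside and acyclovir calibrations (10–1000 nM).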

[3] = system: HSV-1 (strain F); assay: HSV-1 plaque reduction assay in Vero cells; format: cell-based; conditions: Human alphaherpesvirus 1, Vero
[4] = system: herpes simplex virus (HSV); conditions: cited from earlier work

SMILES | EC50 [1] [µM] | reversion to parent nucleoside (7 or 8) ([2]; after 3 weeks) [%] | also measured
COc1ccc(-c2cn3c(=O)c4ncn([C@@H]5O[C@H](CO)[C@@H](O)[C@@]5(C)O)c4nc3[nH]2)cc1 [Compound 36, 3-(β-D-2-C-Methyl-ribofuranosyl)-3,9-dihydro-6-(4-methoxy-phenyl)-9-oxo-5H-imidazo-[1,2-a]purine] | < 10 | 30 | –
Nc1nc2c(ncn2COCCO)c(=O)[nH]1 [ACV, acyclovir] | – | – | EC50 ([3]; read-out: Activity against HSV-1 EC50): 0.075 µM; EC90 ([3]; read-out: Activity against HSV-1 EC90): 0.7 µM
C[C@@]1(O)[C@H](O)[C@@H](CO)O[C@H]1n1cnc2c(=O)n3cc(-c4cccs4)[nH]c3nc21 [Compound 39, 3-(β-D-2-C-Methyl-ribofuranosyl)-3,9-dihydro-6-(2-thienyl)-9-oxo-5H-imidazo-[1,2-a]purine] | < 10 | 60 | –
COc1ccc(-c2cn3c(=O)c4ncn([C@H]5C[C@H](N=[N+]=[N-])[C@@H](CO)O5)c4nc3[nH]2)cc1 [Compound 32, 3-(3-Azido-2,3-dideoxy-β-D-erythro-pentofuranosyl)-3,9-dihydro-6-(4-methoxyphenyl)-9-oxo-5H-imidazo-[1,2-a]purine] | – | 60 | –
COc1ccc(-c2cn3c(O)c4ncn(COCCO)c4nc3n2)cc1 [Compound 3, 6-(4-MeOPh)-TACV] | – | – | activity against herpes simplex virus (HSV) compared with parent [4]: as active as their parent congeners; conversion to ACV ([2]; after 3 weeks): 35%; conversion to ACV ([2]; after 4 days): 4%
